Drawing on ChEMBL document CHEMBL1127440, “Structure-affinity relationship studies on 5-HT1A receptor ligands. 2. Heterobicyclic phenylpiperazines with N4-aralkyl substituents” (J Med Chem, 1994), this text covers Ki for 18 compounds.

Each structure is given as a SMILES string. pKi: −log10 of the molar value.

The target in this test is T1, 5-hydroxytryptamine receptor 1A (Rattus norvegicus, UniProt P19327).
T1 sequence (P19327 whole entry): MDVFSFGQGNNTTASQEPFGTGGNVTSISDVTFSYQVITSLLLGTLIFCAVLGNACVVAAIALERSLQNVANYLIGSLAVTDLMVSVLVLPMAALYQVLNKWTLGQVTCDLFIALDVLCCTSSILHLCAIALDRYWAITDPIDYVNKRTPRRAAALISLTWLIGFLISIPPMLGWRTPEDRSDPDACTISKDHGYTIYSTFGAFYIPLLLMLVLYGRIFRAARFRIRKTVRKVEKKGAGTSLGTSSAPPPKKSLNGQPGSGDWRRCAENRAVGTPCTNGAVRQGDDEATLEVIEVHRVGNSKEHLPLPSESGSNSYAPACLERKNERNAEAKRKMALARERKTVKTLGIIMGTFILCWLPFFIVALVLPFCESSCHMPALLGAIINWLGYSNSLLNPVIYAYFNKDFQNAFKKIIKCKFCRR
The experiment in a line: Binding affinity to displace [3H]2-(di-N-propylamino)-8-hydroxy-tetralin from 5-hydroxytryptamine 1A (5-HT1A) receptor in rat frontal cortex homogenates. It counts as tissue-based. The method in brief: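 Rat frontal cortex homogenate; [3H]-8-OH-DPAT displaced from specific 5-HT1A sites. Each compound was tested at four to six concentrations in triplicate per assay. Three to six independent assays were run per compound. Ki ± SEM (nM) reported.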
The compound `O=C(NCCN1CCN(c2cccc3ccoc23)CC1)C1CCCCC1` had a pKi of 9.70.

Turning to `c1ccc(OCCCN2CCN(c3cccc4c3OCCO4)CC2)cc1`, the pKi was 9.02.

In turn, `c1ccc2c(c1)OCC(CN1CCN(c3cccc4c3OCCO4)CC1)O2` (stereo not drawn) had a pKi of 8.40.

As to `c1ccc(OCCCN2CCN(c3cccc4ccoc34)CC2)cc1`, the pKi was 9.07.

In turn, `O=C(NCCN1CCN(c2cccc3c2OCCO3)CC1)c1ccc(F)cc1` gave a pKi of 9.52.

For `c1ccc(OCCN2CCN(c3cccc4ccoc34)CC2)cc1`, the pKi is 9.34.

For `c1ccc(CN2CCN(c3cccc4ccoc34)CC2)cc1`, the pKi is 7.66.

`O=C(CCCN1CCN(c2cccc3ccoc23)CC1)c1ccc(F)cc1` showed a negative logarithm of the Ki (pKi) of 9.00.

The compound `c1ccc(CN2CCN(c3cccc4c3OCCO4)CC2)cc1` showed a pKi of 7.55.

Consider `O=C(NCCN1CCN(c2cccc3ccoc23)CC1)c1ccc(F)cc1`, for which the pKi is 9.82.

Consider `c1ccc(CCN2CCN(c3cccc4c3OCCO4)CC2)cc1`, for which the pKi is 9.33.

`O=C(CCCN1CCN(c2cccc3c2OCCO3)CC1)c1ccc(F)cc1` had a pKi of 8.85.

`c1ccc(OCCN2CCN(c3cccc4c3OCCO4)CC2)cc1` had a pKi of 9.14.

For the compound `c1ccc(CCCCN2CCN(c3cccc4c3OCCO4)CC2)cc1`, the pKi was 9.49.

Regarding `O=C(CCCN1CCN(c2cccc3c2OCCO3)CC1)c1ccccc1`, the negative logarithm of the Ki (pKi) is 9.17.

In the case of `c1ccc(CCN2CCN(c3cccc4ccoc34)CC2)cc1`, the pKi is 9.43.

The compound `O=C(NCCN1CCN(c2cccc3c2OCCO3)CC1)C1CCCCC1` had a negative-log Ki (pKi) of 9.36.

In turn, `c1ccc2c(c1)OCC(CN1CCN(c3cccc4ccoc34)CC1)O2` (stereo not drawn) had a pKi of 8.24.
